Laboratory results: PubChem BioAssay AID588833 (Broad Institute, 2011)

Biological target: Scavenger receptor class B member 1 (Mus musculus) (UniProt Q61009)
Assay: inhibitors of SR-BI-mediated DiI-HDL uptake, dose response, ldlA[mSR-BI] CHO cells, fluorescence, dry powder, set 7 (AID 588833)
Conditions: 3 h
Procedure, shortened: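 Compound: pin-transferred compounds; material: ldlA[mSR-BI] CHO cells; benchmarks: positive control of BLT-1 at 1 µM; timing: cells plated overnight, then 3 h DiI-HDL uptake at 37 °C; technique: bottom-read fluorescence after PBS washes, excitation 550 nm, emission 595 nm; probe or stimulus: DiI-labeled HDL at 10 µg/mL; buffer or medium: F12, fatty acid-free BSA, HEPES buffer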

Sequence of Scavenger receptor class B member 1 (Mus musculus) (Q61009 whole entry, looked up): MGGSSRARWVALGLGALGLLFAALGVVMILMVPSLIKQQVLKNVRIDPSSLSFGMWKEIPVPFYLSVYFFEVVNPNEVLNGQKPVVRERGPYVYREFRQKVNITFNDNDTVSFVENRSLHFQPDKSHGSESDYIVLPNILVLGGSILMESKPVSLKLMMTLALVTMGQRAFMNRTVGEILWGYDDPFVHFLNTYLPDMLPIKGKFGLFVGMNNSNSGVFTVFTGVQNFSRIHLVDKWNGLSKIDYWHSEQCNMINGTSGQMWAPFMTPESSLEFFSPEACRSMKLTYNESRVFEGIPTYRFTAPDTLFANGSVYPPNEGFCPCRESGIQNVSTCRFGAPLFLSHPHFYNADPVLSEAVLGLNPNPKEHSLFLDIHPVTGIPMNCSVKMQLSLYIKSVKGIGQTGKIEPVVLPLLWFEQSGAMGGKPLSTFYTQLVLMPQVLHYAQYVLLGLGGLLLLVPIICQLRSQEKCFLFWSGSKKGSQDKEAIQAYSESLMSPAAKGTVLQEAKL

C[C@H](C(=O)NC1CCCC1)N(C(=O)Cn1nnc(-c2ccc3c(c2)OCO3)n1)C1CCCCC1
AC50: 15.4 nM

COCC(=O)N1CCc2cc(-c3csc(NC(=O)c4cc(OC)cc(OC)c4)n3)ccc21
AC50: 6.18 nM

CCCCCCC1CCC/C1=N\NC(N)=S (stereo not drawn)
AC50: 0.536 nM
